The results in this text go back to ChEMBL document CHEMBL1154100, “Tetrahydroisoquinolines as dopaminergic ligands: 1-Butyl-7-chloro-6-hydroxy-tetrahydroisoquinoline, a new compound with antidepressant-like activity in mice” (Bioorg Med Chem, 2009).

The target in one assay is D(1A) dopamine receptor (Rattus norvegicus, UniProt P18901). As to the kind of experiment: Displacement of [3H]SCH23390 from dopamine D1 receptor in Wistar rat striatal membrane by liquid scintillation counting. It is filed as cell membranes, Striatum. The essentials: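 Female Wistar rat striatum homogenized in 50 mM Tris-HCl pH 7.4, then washed twice at 49,000g. Membranes were resuspended in Tris-ions buffer (NaCl, CaCl2, KCl, MgCl2, 0.1% ascorbate). [3H]-SCH23390 displacement was read by filtration and scintillation counting. Ki was derived using KD 0.36 nM; 3–6 independent runs in duplicate, mean SEM.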
Sequence of D(1A) dopamine receptor (P18901 whole entry): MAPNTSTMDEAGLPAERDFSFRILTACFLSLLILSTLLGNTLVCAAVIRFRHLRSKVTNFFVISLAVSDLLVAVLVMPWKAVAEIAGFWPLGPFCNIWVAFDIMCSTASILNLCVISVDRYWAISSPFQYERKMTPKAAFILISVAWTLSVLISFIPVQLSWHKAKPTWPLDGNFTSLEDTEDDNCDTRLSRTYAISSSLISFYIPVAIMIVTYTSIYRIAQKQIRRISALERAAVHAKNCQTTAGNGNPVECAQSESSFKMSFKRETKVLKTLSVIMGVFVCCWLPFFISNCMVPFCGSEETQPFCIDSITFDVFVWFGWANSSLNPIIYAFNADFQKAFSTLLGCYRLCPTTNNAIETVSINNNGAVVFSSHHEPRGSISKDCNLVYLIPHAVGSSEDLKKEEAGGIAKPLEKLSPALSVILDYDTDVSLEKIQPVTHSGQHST

The target of the next assay is D(2) dopamine receptor (Rattus norvegicus, UniProt P61169). Briefly: Displacement of [3H]raclopride from dopamine D2 receptor in Wistar rat striatal membrane by liquid scintillation counting. The assay is classed as cell membranes, Striatum. In a few lines: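 Striata from female Wistar rats (200–220 g) were homogenized in 50 mM Tris-HCl (pH 7.4) and centrifuged twice at 49,000g for 15 min at 4 °C. Membranes were resuspended in Tris buffer containing 120 mM NaCl, 2 mM CaCl₂, 5 mM KCl, 1 mM MgCl₂ and 0.1% ascorbic acid (pH 7.4). Samples were filtered, washed with cold buffer and counted by scintillation. Ki was derived using a [³H]raclopride KD of 1,25 nM, from 3–6 determinations run in duplicate.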
Sequence of D(2) dopamine receptor (P61169 whole entry): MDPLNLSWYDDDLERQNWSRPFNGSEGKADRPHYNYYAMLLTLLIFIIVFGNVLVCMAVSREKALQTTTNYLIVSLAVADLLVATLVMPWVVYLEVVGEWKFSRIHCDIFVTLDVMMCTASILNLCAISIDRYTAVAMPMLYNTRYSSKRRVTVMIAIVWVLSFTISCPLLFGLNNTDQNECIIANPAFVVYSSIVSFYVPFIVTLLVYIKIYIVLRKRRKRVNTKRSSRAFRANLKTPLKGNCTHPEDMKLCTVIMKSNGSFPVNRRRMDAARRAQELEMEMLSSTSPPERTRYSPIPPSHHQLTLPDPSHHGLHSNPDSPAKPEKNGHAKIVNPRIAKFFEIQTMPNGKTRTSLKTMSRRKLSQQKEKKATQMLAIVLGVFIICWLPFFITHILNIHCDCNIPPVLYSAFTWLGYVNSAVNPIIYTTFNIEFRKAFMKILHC
For orientation: In a radioligand displacement assay an active substance lowers the binding of a labelled ligand.

The species named for the next assay is Rattus norvegicus. As to the kind of experiment: Selectivity for Wistar rat dopamine D2 receptor over Wistar rat dopamine D1 receptor.
In assay [1] the target is Sodium-dependent dopamine transporter (Rattus norvegicus) (UniProt P23977). As to the kind of experiment: Inhibition of DAT in Wistar rat striatal synaptosomes at 100 uM by [3H]dopamine uptake assay. The assay is classed as subcellular. The note with it: Brain. The essentials:
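Synaptosomes were prepared from female Wistar rat striatum at 0–4 °C. Tissue was homogenized in 0.32 M sucrose, spun twice at 1000g for 10 min, and the pooled supernatants were spun at 16,000g for 30 min. The pellet was taken up in Krebs medium (pH 7.6, with glucose). Samples were preincubated for 10 min at 37 °C with pargyline, then given 0.5 nM final [³H]dopamine for 10 min. Uptake was stopped by ice-cold dilution and rapid fiberglass filtration.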

Calls of active or inactive are those of the source. The calls are words filed in the database; no cut-off is given here.

Sequence of Sodium-dependent dopamine transporter (Rattus norvegicus) (P23977 whole entry): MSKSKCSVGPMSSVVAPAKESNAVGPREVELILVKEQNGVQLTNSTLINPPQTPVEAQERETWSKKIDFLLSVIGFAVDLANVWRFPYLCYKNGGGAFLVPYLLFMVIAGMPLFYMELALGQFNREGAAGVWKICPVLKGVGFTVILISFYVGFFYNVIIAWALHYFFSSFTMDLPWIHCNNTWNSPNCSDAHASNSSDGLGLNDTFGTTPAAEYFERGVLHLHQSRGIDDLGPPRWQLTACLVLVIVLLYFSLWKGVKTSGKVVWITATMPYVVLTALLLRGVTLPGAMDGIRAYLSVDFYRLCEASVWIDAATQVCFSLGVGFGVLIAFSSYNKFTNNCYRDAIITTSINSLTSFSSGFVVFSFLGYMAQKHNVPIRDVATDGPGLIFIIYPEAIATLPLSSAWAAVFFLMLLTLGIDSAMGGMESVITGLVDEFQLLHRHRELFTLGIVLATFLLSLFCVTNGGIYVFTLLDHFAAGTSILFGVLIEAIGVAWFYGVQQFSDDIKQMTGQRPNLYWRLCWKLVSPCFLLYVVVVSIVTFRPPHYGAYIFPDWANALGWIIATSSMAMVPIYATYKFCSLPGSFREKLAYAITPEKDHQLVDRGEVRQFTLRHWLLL

On to `CCCCC1c2cc(O)c(Cl)cc2CCN1C` (centres undefined), for which the results for the Ki on D(1A) dopamine receptor and on D(2) dopamine receptor (read-out: pKi (converted)) were 1140 nM and 395 nM, respectively. Further, the fold change (FC) in the assay listed under Rattus norvegicus was 2.3. For the same compound, the outcome in assay [1] was inactive.

Consider `CN1CCc2cc(Cl)c(O)cc2C1c1ccccc1` (centres undefined), for which the Ki at D(1A) dopamine receptor is 40.3 nM; at D(2) dopamine receptor (read-out: pKi (converted)), 504 nM. Also, the fold change (FC) in the assay listed under Rattus norvegicus stood at 0.07. Moreover, the outcome in assay [1] was inactive.

Turning to `CCCCC1NCCc2cc(Cl)c(OC)cc21` (centres undefined), the Ki on D(1A) dopamine receptor was 17300 nM; at D(2) dopamine receptor (read-out: pKi (converted)) it was 780 nM. The fold change (FC) in the assay filed under Rattus norvegicus was found to be 20. For the same compound, in assay [1], the outcome was inactive.

With `O=C(CCCN1CCC(O)(c2ccc(Cl)cc2)CC1)c1ccc(F)cc1`, the fold change (FC) in the assay filed under Rattus norvegicus stood at 20.

As to `CCCCC1NCCc2cc(Cl)c(O)cc21` (centres undefined), the Ki is 1210 nM at D(1A) dopamine receptor and 91 nM on D(2) dopamine receptor (read-out: Ki). Moreover, in the assay listed under Rattus norvegicus, the fold change (FC) turned out to be 17. For the same compound, in assay [1], the result was inactive.

Turning to `COc1cc2c(cc1Cl)CCNC2c1ccccc1` (centres undefined), the Ki was 6000 nM at D(1A) dopamine receptor and 6140 nM at D(2) dopamine receptor (read-out: pKi (converted)). In addition, the fold change (FC) in the assay filed under Rattus norvegicus was found to be 1.2. Besides, the result in assay [1] was inactive.

Regarding `CN1CCc2cc(Cl)c(O)cc2C1Cc1ccccc1` (centres undefined), the values for the Ki on D(1A) dopamine receptor and at D(2) dopamine receptor (read-out: pKi (converted)) were 111 nM and 207 nM, respectively. Besides, the fold change (FC) in the assay filed under Rattus norvegicus was determined as 0.6. In addition, the outcome in assay [1] was inactive.

In the case of `CCCCC1c2cc(OC)c(Cl)cc2CCN1C` (centres undefined), the Ki at D(1A) dopamine receptor was 7280 nM; on D(2) dopamine receptor (read-out: pKi (converted)), 3770 nM. Also, the fold change (FC) in the assay filed under Rattus norvegicus turned out to be 2.7. The result in assay [1] was inactive.
